Data set [1] can be described thus: Toxicity against Drosophila W1118 assessed as proportion of eclosed-flies at 10 uM measured after 72 hrs.
The nature of data set [2]: Effect on IL-1 beta release in Sprague-Dawley rat microglial cells at 2.5 uM by ELISA. The data set is classed as toxicity, cell-based. The settings on record: microglia. Put shortly: (§1)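 Primary cortical rat microglia in DMSO (≤0.1%) or vehicle for 1 h, then 100 ng/mL LPS for 24 h. TNF-α and IL-1β in culture medium by ELISA against standard curves (pg/mL), expressed as % of LPS-stimulated cultures. Mean ± SEM of 3 independent experiments; one-way ANOVA, Holm-Sidak test.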

The subject of data set [3] is Drosophila. Kind of data set: Downregulation of Nrf2 transcript expression in Spastin Drosophila (Tubulin/Gal4 RNAi DSpast) neurodegenerative model at 10 uM flies raised in compound-enriched food by real-time PCR analysis. The data set is classed as functional. The procedure, abridged:
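Total RNA from 5 third-instar Spastin-RNAi larvae raised on standard or compound-enriched food; Tubulin-Gal4/+ as control line. One-step SYBR RT-qPCR normalised to Rp49 by the 2^−ΔΔCt method. n = 3 experiments; one-way ANOVA, Tukey's test.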

The test system of data set [4] is Microglia. Kind of data set: Antiinflammatory activity against Sprague-Dawley rat microglial cells assessed as inhibition of LPS-induced TNF-alpha production at 2.5 uM pretreated with compound for 1 hr followed by LPS stimulation for 24 hrs by ELISA. Format: functional, cell-based. The settings on record: time 25.0 hrs. Put shortly: as §1
Data set [5] deals with Microglia. Put plainly: Cytotoxicity against Sprague-Dawley rat microglial cells assessed as decrease in cell viability at 5 uM incubated for 24 hrs by MTT assay. The data set is classed as toxicity, cell-based. The procedure, abridged:
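Primary rat microglia, 6×10^4 cells/well, switched to serum-free medium 1 h before 24 h exposure (1–20 μM, DMSO ≤0.1%). MTT 0.18 mg/mL for 4 h at 37 °C, formazan dissolved in DMSO, absorbance 570 nm (reference 630 nm). Vehicle-treated cells = 100% viability.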

The nature of data set [6]: Toxicity against Drosophila W1118 assessed as minimum toxic concentration by measuring eclosion rate measured for 72 hrs.
The target in data set [7] is Amyloid-beta precursor protein (Homo sapiens) (UniProt P05067). Kind of data set: Anti-oligomeric activity against Abeta42 (unknown origin) assessed as depletion of the formation of toxic HMW Abeta42 oligomers at 5 uM measured at day 7 from sample solubilization by capillary electrophoresis assay. The settings on record: time 7.0 day. Put shortly: (§2)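 Aβ42 stock diluted to 221 μM in 20 mM sodium phosphate pH 7.4 containing compound (ethanol stocks 1.53 mM). Capillary electrophoresis: BGE 80 mM sodium phosphate pH 7.4, 30 mbar × 3 s hydrodynamic injection, +12 kV, 25 °C, 200 nm detection. Oligomers assigned by effective mobility; HMW oligomer peak quantified semiquantitatively as normalised area %.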
Chain of Amyloid-beta precursor protein (Homo sapiens) (P05067 whole entry): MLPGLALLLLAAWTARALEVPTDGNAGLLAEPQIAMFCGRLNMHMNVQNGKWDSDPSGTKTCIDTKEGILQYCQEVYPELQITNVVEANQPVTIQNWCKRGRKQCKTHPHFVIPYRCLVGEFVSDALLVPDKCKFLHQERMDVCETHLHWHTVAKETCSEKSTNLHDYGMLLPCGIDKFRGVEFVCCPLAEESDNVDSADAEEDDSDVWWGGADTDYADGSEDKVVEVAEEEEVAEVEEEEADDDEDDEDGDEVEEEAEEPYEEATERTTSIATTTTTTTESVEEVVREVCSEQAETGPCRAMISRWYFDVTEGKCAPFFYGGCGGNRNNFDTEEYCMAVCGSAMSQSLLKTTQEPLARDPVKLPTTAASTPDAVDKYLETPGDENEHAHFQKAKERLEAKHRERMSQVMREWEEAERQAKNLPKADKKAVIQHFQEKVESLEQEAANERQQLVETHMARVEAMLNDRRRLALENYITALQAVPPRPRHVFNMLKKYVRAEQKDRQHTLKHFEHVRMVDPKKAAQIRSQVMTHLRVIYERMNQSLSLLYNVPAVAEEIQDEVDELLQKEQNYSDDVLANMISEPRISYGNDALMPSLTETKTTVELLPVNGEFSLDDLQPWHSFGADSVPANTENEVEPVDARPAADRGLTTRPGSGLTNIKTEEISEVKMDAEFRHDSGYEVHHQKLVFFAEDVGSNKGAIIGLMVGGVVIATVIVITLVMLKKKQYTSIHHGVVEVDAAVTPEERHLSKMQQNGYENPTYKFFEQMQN

Data set [8] deals with Microglia. Put plainly: Antiinflammatory activity against Sprague-Dawley rat microglial cells assessed as downregulation of NLRP3 mRNA expression at 2.5 uM pretreated with compound for 1 hr followed by LPS stimulation for 6 hrs by real-time PCR analysis. Format: functional, cell-based. The settings on record: time 7.0 hrs. Put shortly: (§3)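 Primary cortical microglia (postnatal day 1 rat pups, shaken off mixed glial cultures, ~97% Iba1-positive). Compound (DMSO ≤0.1%) for 1 h, then 100 ng/mL ultra-pure E. coli LPS for 6 h. QIAzol RNA extraction, SuperScript IV reverse transcription, real-time PCR. Mean ± SEM, n = 3 in triplicate; one-way ANOVA, Holm-Sidak test.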

For data set [9], the target named is Keap1/Nrf2 (Homo sapiens) (UniProt Q16236+Q14145). Put plainly: Activation of Keap1/Nrf2 in human SH-SY5Y cells assessed as Nrf2 nuclear translocation by measuring increase in nuclear to cytosolic Nrf2 ratio at 2.5 uM incubated for 3 hrs by western blot analysis. The data set is classed as cell-based. Particulars: filed as activator. Put shortly:
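SH-SY5Y seeded 2×10^6 cells/dish, grown 24 h, then exposed 3 h at 37 °C, 5% CO2. Nuclear and cytosolic fractions immunoblotted for Nrf2, membranes stripped and reprobed for β-actin and lamin B1 as loading references. Mean ± SEM of three independent experiments; one-way ANOVA with Dunnett's test.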

The nature of data set [10]: Toxicity against Drosophila W1118 assessed as proportion of eclosed-flies at 50 uM measured after 72 hrs.
Data set [11] deals with Drosophila. Kind of data set: Antioxidant activity in Spastin Drosophila (Tubulin/Gal4 RNAi DSpast) neurodegenerative model assessed as decrease in intracelluar ROS level in A2 muscle at 10 uM flies raised in compound-enriched food by DHE staining based fluorescence analysis. Format: functional, organism-based. Put shortly: (§4)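 Spastin-RNAi (Tubulin-Gal4 cross, 28 °C) third-instar larvae raised on compound-enriched food, dissected in HL3, stained 30 min with 30 μM DHE, fixed in 4% PFA, DAPI counterstained. Confocal imaging (DHE 580–630 nm); two 2500 μm² ROIs per muscle or two 1900 μm² ROIs per brain, 10–15 larvae per group; DHE/DAPI ratio.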

In data set [12] the test system is Microglia. Kind of data set: Antiinflammatory activity against Sprague-Dawley rat microglial cells assessed as inhibition of LPS-induced TNF-alpha production at 1 to 2.5 uM pretreated with compound for 1 hr followed by LPS stimulation for 24 hrs by ELISA. Format: functional, cell-based. The settings on record: dose 1-2.5 µM, time 25.0 hrs. Put shortly:
as §1

In data set [13] the target is Amyloid-beta precursor protein (Homo sapiens) (UniProt P05067). Kind of data set: Anti-oligomeric activity against Abeta42 (unknown origin) assessed as depletion of the formation of toxic HMW Abeta42 oligomers at 2.5 uM measured after 2 to 10 days from sample solubilization by capillary electrophoresis assay. Particulars: time 2-10 day. Put shortly:
as §2

Data set [14] has as its system SH-SY5Y. Put plainly: Antioxidant activity in human SH-SY5Y cells assessed as increase in intracellular GSH level at 2.5 uM incubated for 24 hrs by […] fluorescence analysis. Format: functional. The procedure, abridged: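 SH-SY5Y (2×10^4 cells/well) grown 24 h, then exposed to 2.5 μM for 24 h at 37 °C. Fluorescent probe added 30 min at 37 °C; read at ex 355/em 460 nm. GSH (μM) from a GSH standard curve. Mean ± SEM of three experiments; one-way ANOVA with Dunnett's test.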

Data set [15] has as its system Drosophila. Kind of data set: Antioxidant activity in Spastin Drosophila (Tubulin/Gal4 RNAi DSpast) neurodegenerative model assessed as decrease in intracelluar ROS level in brain at 10 uM flies raised in compound-enriched food by DHE staining based fluorescence analysis. The data set is classed as functional, organism-based. The procedure, abridged:
as §4

Data set [16] can be described thus: Toxicity against Drosophila W1118 assessed as proportion of eclosed-flies at 20 uM measured after 72 hrs.
Data set [17] deals with Microglia. Kind of data set: Antiinflammatory activity against Sprague-Dawley rat microglial cells assessed as inhibition of LPS-induced IL-1 beta production at 1 to 2.5 uM pretreated with compound for 1 hr followed by LPS stimulation for 24 hrs by ELISA. Format: functional, cell-based. Particulars: dose 1-2.5 µM, time 25.0 hrs. The procedure, abridged:
as §1

The subject of data set [18] is Microglia. Put plainly: Antiinflammatory activity against Sprague-Dawley rat microglial cells assessed as downregulation of TNF-alpha mRNA expression at 2.5 uM pretreated with compound for 1 hr followed by LPS stimulation for 6 hrs by real-time PCR analysis. The data set is classed as functional, cell-based. The settings on record: time 7.0 hrs. The procedure, abridged:
as §3

Data set [19] is described as follows: Toxicity against Drosophila W1118 assessed as proportion of eclosed-flies at 1 uM measured after 72 hrs.

Calls of active or inactive are those of the source. No cut-off for these calls is given here.

Chain of Keap1/Nrf2 (Homo sapiens) (Q14145 whole entry, looked up): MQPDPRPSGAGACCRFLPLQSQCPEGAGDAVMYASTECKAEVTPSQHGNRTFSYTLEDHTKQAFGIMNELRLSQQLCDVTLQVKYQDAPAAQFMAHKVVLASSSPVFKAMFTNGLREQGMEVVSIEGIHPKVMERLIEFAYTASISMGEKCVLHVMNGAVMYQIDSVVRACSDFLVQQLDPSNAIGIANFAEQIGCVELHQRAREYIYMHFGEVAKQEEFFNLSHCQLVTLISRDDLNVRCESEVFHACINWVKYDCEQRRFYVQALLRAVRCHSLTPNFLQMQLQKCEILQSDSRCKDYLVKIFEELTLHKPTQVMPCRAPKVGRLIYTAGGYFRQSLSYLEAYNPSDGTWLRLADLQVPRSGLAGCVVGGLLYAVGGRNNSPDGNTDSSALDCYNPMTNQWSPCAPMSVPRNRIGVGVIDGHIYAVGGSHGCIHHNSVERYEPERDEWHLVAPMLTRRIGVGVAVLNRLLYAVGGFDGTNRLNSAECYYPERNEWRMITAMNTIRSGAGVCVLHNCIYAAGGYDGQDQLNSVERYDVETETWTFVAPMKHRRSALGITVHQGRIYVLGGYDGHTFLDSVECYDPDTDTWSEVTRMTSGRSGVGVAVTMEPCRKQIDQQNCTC
Chain of Keap1/Nrf2 (Homo sapiens) (Q16236 whole entry, looked up): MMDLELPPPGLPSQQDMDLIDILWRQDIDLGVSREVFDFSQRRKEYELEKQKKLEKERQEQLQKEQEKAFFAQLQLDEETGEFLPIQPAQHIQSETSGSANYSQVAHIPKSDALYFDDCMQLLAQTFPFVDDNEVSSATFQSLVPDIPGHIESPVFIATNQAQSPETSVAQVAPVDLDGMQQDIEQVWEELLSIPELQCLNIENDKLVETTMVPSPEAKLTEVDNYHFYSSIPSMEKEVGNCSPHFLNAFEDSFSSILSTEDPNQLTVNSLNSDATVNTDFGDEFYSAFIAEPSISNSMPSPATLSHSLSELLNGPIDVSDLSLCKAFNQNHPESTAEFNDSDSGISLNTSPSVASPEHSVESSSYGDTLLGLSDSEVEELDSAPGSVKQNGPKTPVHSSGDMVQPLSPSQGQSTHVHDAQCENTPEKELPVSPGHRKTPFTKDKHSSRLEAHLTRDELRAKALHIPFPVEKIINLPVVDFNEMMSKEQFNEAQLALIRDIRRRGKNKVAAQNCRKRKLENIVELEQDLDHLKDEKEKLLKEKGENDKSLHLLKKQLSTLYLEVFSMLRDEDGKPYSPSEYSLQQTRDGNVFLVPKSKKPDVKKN

As to `CCCCn1cc(C/C(C(=O)/C=C/c2ccc(OC)cc2)=C(O)\C=C\c2ccc(OC)cc2)nn1`, the Activity is recorded as 93.831% in data set [1]; “Non-Toxic” in data set [2]; “Toxic” in [5]; 71.309% in data set [10]; 40% in data set [14]; 88.099% in data set [16]. For the same compound, in data set [19], the Activity is on record as 95.238%. Further, the inhibition result in data set [3] is “Active”. Also, the result in [4], in data set [7], in data set [8], in data set [9], in data set [11] and in data set [12] was Active. In addition, the outcome in [13], in [15], in [17] and in data set [18] was Active. Also, the MTC in [6] was found to be 10 µM.
